HNF4A DNA FP – change in binding of human HNF4 alpha to DNA; P41235; HNF4a-FITC DNA binding, fluorescence polarization, 1 h; activity change, % at 10 µM; 360,000 tested, 0.3% active; AID 1224865; in the data active means activity change above about 30%, passing the limit was not always enough
Target sequence (P41235 whole entry, looked up): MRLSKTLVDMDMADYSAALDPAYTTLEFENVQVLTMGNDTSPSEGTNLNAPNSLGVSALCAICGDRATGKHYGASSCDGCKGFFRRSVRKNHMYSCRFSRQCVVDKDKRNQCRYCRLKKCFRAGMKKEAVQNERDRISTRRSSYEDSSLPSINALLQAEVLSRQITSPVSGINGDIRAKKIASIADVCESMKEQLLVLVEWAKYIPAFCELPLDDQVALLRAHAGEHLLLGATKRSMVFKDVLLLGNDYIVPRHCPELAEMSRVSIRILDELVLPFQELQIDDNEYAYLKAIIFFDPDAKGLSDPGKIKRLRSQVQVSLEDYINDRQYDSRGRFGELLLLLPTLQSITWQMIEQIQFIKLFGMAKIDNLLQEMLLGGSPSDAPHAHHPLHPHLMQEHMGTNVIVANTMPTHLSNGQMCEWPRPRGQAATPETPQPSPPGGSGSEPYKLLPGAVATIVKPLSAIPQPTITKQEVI
Myeloid diff 2 – myeloid differentiation induction; ER-HoxA9 myeloid progenitors, lysozyme-GFP differentiation, flow cytometry; calls only at 10 µM; 360,000 tested, 1% active;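 active means normalized GFP-positive differentiation at or above the plate's own cutoff, the solvent-only control mean plus 3 SD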;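 further: cells exposed to compound for four days before flow analysis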
SENP1 FRET inh – blocks the human SENP1 SUMO protease catalytic domain. 360,000 tested, 0.21% active. recombinant SENP1 catalytic domain, CyPet-SUMO1-YPet FRET cleavage. Q9P0U3. inhibition, % at 10 µM;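 active means inhibition at least 30% at 10 µM, raw YFP signal under a set limit, fluorescence ratio 0.5 to 1.5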
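Compound: 10 µM single point, 0.5% DMSO; Test system: hSENP1 catalytic domain, recombinant; Timing: 50 min reaction at room temperature; Technique: FRET, CFP and YFP emission; Control set: no-enzyme wells low, DMSO-plus-enzyme wells high control.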
Cardio protect – modulators protecting cardiomyocytes from myocardial damage; H9c2 cardiomyocytes, H2O2 injury protection, ATPLite, 2 h; protection from H2O2 cell death, % at 20 µM; 360,000 tested, 0.63% active; AID 588492;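 active means compounds giving at least 50% protection of heart cells from peroxide-induced death in the single-dose screen, raw or plate-pattern-corrected value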
Pemphigus Ab inh – inhibitors of pemphigus antibody binding to human desmoglein-3 | binding (percent of control), % at 10 µM | 310,000 tested, 0.48% active | DSG3-coupled beads, scFv-anti-DSG3-GFP binding, flow cytometry; hits give low values;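 active means binding more than 3 SD below its plate's average and above zero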;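 further: hits lower antibody fragment binding to DSG3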
Exocytosis inh – lytic granule exocytosis inhibition; TALL-104 LAMP-1 surface exposure, flow cytometry; cells stimulated with thapsigargin and PMA; inhibition, % at 10 µM; 360,000 tested, 0.66% active; AID 651702;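 active means inhibition above about 55%, limit read from the data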
Myeloid diff – myeloid differentiation induction; shares compounds with Myeloid diff 2; ER-HoxA9 myeloid progenitors, GFP/Mac1 double-positive flow; calls only; 2,300 tested, 2% active;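 active means share of green or green-and-red cells above 9 and 9% in run 1 or 4 and 3% in run 2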
GFP autofluor – compound fluorescence in myeloid differentiation counter-screen; shares compounds with Myeloid diff 2; ER-HoxA9 myeloid progenitors, no estrogen, GFP autofluorescence flow cytometry; vehicle wells 0%, positive control 100%; fluorescence response, % (test concentration not listed); 2,300 tested, 7.4% active; AID 651707;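 active means over 5% cells positive for green fluorescent reporter, or over 2% positive for both it and APC stain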
Numbers stand for hits; – = inactive; · = no result given; + = active, no number; ! = not confirmed by another sample. Most compounds without a hit are left out; they make up all but 3% or so of the library.

SMILES	HNF4A DNA FP	Myeloid diff 2	SENP1 FRET inh	Cardio protect	Pemphigus Ab inh	Exocytosis inh	Myeloid diff	GFP autofluor
COC(=O)c1ccc(C2C(C(C)=O)=C(O)C(=O)N2CCO)cc1 (centres undefined)	–	–	–	–	–	–	–	–
COC(=O)COc1ccc2oc(=O)cc(-c3cc4ccccc4o3)c2c1	–	–	–	–	–	–	·	·
COc1ccc(-c2sc(C(=O)c3ccc(Cl)cc3Cl)cc2CC(=O)O)cc1	–	+	–	–	–	–	–	–
c1coc(C2Nc3ccccc3-c3nc4ccccc4n32)c1 (centres undefined)	–	–	–	–	–	–	–	–
CCOc1cc(CNc2ccc(Br)cc2)cc(Br)c1OCC(=O)NC(C)(C)C	–	·	–	–	–	–	–	–
CCC(C)Sc1ccc(-c2nc3cc(C)ccn3c2NC2CCCCC2)cc1 (centres undefined)	45!	+	–	–	–	–	+	–
COc1cc(CCC(=O)Nc2ccc(S(=O)(=O)NC3=NCCCCC3)cc2)cc(OC)c1OC	–	–	–	–	–	–	–	–
Cc1ccc(N/C(N)=N/c2nc3c(c(=O)[nH]2)CCCC3)c(C)c1	–	+	–	–	–	–	–	–
NS(=O)(=O)c1ccc(NC(=S)NCc2ccccc2)cc1	–	–	–	–	–	–	·	·
Cc1cccc(CCNc2nc3ccccc3n3nnnc23)c1	–	+	–	–	·	–	–	–
Cc1cc(N=Cc2c(O)ccc3ccccc23)no1	–	–	–	–	–	–	·	·
C=CCNc1nc2c(c(=O)n(C)c(=O)n2C)n1Cc1ccc(F)cc1	–	–	–	–	–	–	–	–
CC(=O)N1CC(C)Oc2ccc(S(=O)(=O)NC(CC(=O)O)c3ccc(C)cc3C)cc21 (centres undefined)	–	–	–	–	–	–	·	·
COc1cc(C)c(CN2CCCCC2CO)cc1C (centres undefined)	–	+	–	–	–	–	–	–
Cc1nc2nc(-c3ccccc3)[nH]n2c(=O)c1C	–	–	–	–	–	–	–	–
CCOc1cc(N2CCOCC2)c(OCC)cc1NC(=O)c1cccc(S(=O)(=O)N2CCOCC2)c1	–	–	–	–	·	–	·	·
O=C1NCCN1c1ccc(CN2CCN(C3CCCCC3)C(CCO)C2)cc1 (centres undefined)	–	–	–	–	–	–	–	–
N#C/C(=N\Nc1ccc(S(=O)(=O)N2CCc3ccccc32)cc1)C(N)=S	–	+	–	–	–	–	–	–
COc1ccc(NS(=O)(=O)c2cccc(C(=O)NNC(=O)COc3ccccc3)c2)cc1	–	+	–	–	–	–	–	–
Cc1ccc(S(=O)(=O)c2cc3ccccc3oc2=O)cc1	–	–	–	–	–	–	·	·
Cc1ccc2c(ccc[n+]2CC(=O)c2ccccc2)c1	–	–	–	–	–	–	·	·
CCOCCCNC(=O)c1cccc(OC2CCN(S(C)(=O)=O)CC2)c1	–	–	–	–	–	–	·	·
Cn1c(C(=O)N2CCN(c3ncccn3)CC2)cc2c(=O)n(C)c3ccccc3c21	–	–	–	–	–	–	·	·
CN1CCN(CCCNC(=O)c2ccc(/C=C3\Oc4ccccc4N(Cc4ccccc4F)C3=O)cc2)CC1	–	–	–	–	–	–	·	·
O=[N+]([O-])c1ccccc1/C=C/CN1CCCCC1	–	–	–	–	–	–	–	–
COC(=O)CNc1nc(Cl)nc(Nc2ccc(C)cc2)n1	–	–	–	–	–	–	·	·
O=C(Nc1ccc2c(c1)OCO2)c1ccc(Br)c(S(=O)(=O)N2CCCC2)c1	–	+	–	–	–	–	–	–
CC(=O)Nc1ccc(CC(=O)O)cc1	–	–	–	–	–	–	·	·
